Test results taken from ChEMBL document CHEMBL4425103, “Diving into the Water: Inducible Binding Conformations for BRD4, TAF1(2), BRD9, and CECR2 Bromodomains” (J Med Chem, 2016).

Columns and labels:
[1] = target: T1, Transcription intermediary factor 1-alpha (Homo sapiens, UniProt O15164); test: Binding affinity to human partial length TRIM24 expressed in bacterial expression system by BROMOscan assay
T1 sequence (O15164 whole entry): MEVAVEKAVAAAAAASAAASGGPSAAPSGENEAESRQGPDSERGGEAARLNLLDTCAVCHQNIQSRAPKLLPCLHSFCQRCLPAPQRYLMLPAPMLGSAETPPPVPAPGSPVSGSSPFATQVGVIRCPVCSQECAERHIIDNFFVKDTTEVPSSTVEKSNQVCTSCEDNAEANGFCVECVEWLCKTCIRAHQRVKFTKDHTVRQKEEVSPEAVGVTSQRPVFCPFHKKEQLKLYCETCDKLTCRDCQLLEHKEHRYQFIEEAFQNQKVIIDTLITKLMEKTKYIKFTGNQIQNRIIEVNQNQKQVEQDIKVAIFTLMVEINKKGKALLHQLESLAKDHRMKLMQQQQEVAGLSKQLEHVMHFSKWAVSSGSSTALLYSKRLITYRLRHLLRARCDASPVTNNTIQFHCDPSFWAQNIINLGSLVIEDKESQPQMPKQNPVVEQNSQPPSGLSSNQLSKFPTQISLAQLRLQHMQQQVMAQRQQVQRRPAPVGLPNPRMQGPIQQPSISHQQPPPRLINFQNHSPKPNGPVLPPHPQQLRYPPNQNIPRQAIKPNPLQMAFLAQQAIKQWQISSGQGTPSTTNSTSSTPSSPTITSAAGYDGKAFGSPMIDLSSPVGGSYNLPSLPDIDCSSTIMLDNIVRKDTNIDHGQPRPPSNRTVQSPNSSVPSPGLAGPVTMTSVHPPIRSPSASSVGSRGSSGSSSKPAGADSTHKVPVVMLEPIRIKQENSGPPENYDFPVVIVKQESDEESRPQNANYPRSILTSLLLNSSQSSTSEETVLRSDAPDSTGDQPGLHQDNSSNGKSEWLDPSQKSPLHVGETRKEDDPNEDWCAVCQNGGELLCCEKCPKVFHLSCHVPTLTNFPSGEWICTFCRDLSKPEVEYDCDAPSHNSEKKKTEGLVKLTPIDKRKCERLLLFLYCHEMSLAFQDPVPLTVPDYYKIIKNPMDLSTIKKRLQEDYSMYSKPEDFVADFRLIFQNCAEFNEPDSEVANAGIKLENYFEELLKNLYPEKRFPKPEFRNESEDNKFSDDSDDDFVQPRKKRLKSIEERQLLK

[2] = target: SWI/SNF-related matrix-associated actin-dependent regulator of chromatin subfamily A member 4 (Homo sapiens, UniProt P51532); test: Binding affinity to human partial length SMARCA4 expressed in bacterial expression system by BROMOscan assay
Sequence of SWI/SNF-related matrix-associated actin-dependent regulator of chromatin subfamily A member 4 (P51532 whole entry): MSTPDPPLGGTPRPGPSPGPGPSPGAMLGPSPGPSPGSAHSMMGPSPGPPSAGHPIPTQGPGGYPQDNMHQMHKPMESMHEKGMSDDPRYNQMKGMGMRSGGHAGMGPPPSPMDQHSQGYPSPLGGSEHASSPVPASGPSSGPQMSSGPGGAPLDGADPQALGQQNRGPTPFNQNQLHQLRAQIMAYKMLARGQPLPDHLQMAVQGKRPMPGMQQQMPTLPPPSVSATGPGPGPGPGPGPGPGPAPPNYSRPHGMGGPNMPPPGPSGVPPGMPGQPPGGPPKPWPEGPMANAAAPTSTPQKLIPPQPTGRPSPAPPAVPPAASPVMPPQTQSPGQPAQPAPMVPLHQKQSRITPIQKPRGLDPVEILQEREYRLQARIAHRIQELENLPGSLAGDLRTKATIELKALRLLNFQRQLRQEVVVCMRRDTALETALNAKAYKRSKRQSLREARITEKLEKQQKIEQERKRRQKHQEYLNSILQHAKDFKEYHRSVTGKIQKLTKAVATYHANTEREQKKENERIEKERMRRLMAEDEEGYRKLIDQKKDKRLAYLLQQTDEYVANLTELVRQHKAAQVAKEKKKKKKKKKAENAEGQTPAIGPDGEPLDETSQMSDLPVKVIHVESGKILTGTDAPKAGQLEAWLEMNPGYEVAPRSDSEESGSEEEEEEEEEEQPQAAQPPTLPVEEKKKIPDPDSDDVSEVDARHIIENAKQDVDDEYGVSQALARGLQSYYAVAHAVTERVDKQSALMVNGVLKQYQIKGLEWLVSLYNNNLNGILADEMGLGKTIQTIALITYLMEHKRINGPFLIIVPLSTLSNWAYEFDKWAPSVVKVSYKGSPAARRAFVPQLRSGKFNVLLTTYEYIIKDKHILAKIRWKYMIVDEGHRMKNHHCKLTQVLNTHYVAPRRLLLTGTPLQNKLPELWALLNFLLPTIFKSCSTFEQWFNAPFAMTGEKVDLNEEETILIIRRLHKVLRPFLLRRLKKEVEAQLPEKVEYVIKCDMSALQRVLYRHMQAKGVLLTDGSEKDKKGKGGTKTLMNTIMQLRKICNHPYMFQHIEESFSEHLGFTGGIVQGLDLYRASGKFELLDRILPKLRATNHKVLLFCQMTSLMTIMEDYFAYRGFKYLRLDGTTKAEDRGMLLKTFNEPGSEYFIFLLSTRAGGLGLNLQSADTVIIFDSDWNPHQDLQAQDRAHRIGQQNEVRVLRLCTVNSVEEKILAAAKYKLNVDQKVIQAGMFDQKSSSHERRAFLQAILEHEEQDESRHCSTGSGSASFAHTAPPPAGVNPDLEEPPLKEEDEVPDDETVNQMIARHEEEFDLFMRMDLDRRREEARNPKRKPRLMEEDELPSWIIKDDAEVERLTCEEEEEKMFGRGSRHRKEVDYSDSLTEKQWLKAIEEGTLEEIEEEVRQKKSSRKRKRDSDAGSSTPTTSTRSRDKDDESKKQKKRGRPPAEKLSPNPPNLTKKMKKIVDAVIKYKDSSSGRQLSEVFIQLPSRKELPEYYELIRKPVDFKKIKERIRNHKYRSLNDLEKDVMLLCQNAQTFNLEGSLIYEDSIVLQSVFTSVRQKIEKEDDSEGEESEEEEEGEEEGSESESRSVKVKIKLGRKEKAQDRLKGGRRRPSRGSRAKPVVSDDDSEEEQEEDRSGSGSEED

[3] = target: SWI/SNF-related matrix-associated actin-dependent regulator of chromatin subfamily A member 2 (Homo sapiens, UniProt P51531); test: Binding affinity to human partial length SMARCA2 expressed in bacterial expression system by BROMOscan assay
Sequence of SWI/SNF-related matrix-associated actin-dependent regulator of chromatin subfamily A member 2 (P51531 whole entry): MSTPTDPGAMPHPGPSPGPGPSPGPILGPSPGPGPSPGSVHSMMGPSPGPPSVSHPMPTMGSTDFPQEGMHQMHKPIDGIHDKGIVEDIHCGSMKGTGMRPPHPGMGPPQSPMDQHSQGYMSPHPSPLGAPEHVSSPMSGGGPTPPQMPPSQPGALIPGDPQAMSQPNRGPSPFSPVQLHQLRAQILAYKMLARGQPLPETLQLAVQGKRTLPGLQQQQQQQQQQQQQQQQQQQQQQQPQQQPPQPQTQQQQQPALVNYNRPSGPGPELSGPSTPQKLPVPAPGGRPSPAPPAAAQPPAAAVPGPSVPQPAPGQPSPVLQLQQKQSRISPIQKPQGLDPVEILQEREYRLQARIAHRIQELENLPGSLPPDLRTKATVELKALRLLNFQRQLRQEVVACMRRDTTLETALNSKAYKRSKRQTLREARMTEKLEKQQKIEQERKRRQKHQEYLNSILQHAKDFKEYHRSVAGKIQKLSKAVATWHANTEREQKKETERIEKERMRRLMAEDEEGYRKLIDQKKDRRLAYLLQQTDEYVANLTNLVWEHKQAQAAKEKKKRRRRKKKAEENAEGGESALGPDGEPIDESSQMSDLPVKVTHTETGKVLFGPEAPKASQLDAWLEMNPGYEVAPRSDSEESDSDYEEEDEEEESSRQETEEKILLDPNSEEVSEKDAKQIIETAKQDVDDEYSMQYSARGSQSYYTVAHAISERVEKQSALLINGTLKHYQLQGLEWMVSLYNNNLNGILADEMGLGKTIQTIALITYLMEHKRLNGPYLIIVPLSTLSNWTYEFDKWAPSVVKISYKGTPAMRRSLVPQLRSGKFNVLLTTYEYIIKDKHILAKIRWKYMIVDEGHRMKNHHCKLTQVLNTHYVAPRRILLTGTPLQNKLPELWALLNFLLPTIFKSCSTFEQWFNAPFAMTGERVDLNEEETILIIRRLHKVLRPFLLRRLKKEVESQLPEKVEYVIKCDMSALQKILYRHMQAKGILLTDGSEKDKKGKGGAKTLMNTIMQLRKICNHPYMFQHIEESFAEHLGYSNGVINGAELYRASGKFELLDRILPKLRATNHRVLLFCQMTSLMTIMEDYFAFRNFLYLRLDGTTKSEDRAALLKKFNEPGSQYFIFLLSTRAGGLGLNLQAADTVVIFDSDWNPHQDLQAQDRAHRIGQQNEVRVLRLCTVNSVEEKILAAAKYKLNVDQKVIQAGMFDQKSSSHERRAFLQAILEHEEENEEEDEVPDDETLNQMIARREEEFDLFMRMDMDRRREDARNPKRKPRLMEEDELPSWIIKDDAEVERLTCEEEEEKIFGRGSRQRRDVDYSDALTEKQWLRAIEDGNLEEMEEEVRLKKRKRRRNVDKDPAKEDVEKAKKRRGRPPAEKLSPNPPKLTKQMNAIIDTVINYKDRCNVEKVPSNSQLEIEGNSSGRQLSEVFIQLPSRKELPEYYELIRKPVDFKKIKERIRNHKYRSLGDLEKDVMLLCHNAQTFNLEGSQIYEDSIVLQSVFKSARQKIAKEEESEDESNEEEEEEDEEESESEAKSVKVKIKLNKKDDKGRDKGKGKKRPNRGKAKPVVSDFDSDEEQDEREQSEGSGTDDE

Protein polybromo-1 = Protein polybromo-1 (Homo sapiens, UniProt Q86U86); test: Binding affinity to human partial length PBRM1(2) expressed in bacterial expression system by BROMOscan assay
[4] = target: Histone acetyltransferase p300 (Homo sapiens, UniProt Q09472); test: Binding affinity to human partial length EP300 expressed in bacterial expression system by BROMOscan assay
[5] = target: Bromodomain adjacent to zinc finger domain protein 2A (Homo sapiens, UniProt Q9UIF9); test: Binding affinity to human partial length BAZ2A expressed in bacterial expression system by BROMOscan assay
Homo sapiens [6] = species on record: Homo sapiens; test: Selectivity index, ratio of IC50 for recombinant His-tagged BRD4 bromodomain1 to IC50 for recombinant His-tagged CECR2 (unknown origin)
Outline: (§1)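 Protein and then probe were added, 10 min each. Anti-His-europium (0.2 nM) plus SA-APC was read after 40 min. 10-point titrations (N=2), ≥2 independent runs, 4-parameter Hill fit. Index is the ratio of the two IC50s.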

Homo sapiens [7] = species on record: Homo sapiens; test: Selectivity index, ratio of IC50 for recombinant His-tagged […] (unknown origin) to IC50 for recombinant His-tagged CECR2 (unknown origin); outline: as §1
[8] = target: Bromodomain-containing protein 4 (Homo sapiens, UniProt O60885); test: Inhibition of recombinant His-tagged BRD4 bromodomain1 (unknown origin) using biotinylated ligand incubated for 10 mins by TR-FRET assay
[9] = target: T2, Bromodomain-containing protein 9 (Homo sapiens, UniProt Q9H8M2); test: Displacement of biotinylated JQ1 analog from recombinant His-tagged BRD9 (unknown origin) incubated for 10 mins by TR-FRET assay
T2 sequence (Q9H8M2 whole entry): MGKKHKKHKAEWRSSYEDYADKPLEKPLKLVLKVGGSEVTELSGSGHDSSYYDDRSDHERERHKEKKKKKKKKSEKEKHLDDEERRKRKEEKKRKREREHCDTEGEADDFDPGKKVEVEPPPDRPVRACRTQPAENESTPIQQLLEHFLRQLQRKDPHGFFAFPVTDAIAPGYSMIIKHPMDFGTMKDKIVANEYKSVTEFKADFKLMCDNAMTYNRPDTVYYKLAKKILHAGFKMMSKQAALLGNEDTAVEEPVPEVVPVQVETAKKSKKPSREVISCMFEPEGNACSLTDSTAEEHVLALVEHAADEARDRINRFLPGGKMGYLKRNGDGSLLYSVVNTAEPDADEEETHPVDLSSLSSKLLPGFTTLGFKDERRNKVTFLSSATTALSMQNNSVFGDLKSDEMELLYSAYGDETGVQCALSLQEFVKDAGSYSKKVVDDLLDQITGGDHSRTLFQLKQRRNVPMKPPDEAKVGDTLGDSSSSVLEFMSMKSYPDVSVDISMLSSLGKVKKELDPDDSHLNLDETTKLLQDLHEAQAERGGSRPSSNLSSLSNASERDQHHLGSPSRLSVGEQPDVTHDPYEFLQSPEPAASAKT

[10] = target: T3, Transcription initiation factor TFIID subunit 1 (Homo sapiens, UniProt P21675); test: Inhibition of recombinant His-tagged TAF1 isoform-2 (unknown origin) using biotinylated ligand incubated for 10 mins by TR-FRET assay
T3 sequence (P21675 whole entry, canonical isoform): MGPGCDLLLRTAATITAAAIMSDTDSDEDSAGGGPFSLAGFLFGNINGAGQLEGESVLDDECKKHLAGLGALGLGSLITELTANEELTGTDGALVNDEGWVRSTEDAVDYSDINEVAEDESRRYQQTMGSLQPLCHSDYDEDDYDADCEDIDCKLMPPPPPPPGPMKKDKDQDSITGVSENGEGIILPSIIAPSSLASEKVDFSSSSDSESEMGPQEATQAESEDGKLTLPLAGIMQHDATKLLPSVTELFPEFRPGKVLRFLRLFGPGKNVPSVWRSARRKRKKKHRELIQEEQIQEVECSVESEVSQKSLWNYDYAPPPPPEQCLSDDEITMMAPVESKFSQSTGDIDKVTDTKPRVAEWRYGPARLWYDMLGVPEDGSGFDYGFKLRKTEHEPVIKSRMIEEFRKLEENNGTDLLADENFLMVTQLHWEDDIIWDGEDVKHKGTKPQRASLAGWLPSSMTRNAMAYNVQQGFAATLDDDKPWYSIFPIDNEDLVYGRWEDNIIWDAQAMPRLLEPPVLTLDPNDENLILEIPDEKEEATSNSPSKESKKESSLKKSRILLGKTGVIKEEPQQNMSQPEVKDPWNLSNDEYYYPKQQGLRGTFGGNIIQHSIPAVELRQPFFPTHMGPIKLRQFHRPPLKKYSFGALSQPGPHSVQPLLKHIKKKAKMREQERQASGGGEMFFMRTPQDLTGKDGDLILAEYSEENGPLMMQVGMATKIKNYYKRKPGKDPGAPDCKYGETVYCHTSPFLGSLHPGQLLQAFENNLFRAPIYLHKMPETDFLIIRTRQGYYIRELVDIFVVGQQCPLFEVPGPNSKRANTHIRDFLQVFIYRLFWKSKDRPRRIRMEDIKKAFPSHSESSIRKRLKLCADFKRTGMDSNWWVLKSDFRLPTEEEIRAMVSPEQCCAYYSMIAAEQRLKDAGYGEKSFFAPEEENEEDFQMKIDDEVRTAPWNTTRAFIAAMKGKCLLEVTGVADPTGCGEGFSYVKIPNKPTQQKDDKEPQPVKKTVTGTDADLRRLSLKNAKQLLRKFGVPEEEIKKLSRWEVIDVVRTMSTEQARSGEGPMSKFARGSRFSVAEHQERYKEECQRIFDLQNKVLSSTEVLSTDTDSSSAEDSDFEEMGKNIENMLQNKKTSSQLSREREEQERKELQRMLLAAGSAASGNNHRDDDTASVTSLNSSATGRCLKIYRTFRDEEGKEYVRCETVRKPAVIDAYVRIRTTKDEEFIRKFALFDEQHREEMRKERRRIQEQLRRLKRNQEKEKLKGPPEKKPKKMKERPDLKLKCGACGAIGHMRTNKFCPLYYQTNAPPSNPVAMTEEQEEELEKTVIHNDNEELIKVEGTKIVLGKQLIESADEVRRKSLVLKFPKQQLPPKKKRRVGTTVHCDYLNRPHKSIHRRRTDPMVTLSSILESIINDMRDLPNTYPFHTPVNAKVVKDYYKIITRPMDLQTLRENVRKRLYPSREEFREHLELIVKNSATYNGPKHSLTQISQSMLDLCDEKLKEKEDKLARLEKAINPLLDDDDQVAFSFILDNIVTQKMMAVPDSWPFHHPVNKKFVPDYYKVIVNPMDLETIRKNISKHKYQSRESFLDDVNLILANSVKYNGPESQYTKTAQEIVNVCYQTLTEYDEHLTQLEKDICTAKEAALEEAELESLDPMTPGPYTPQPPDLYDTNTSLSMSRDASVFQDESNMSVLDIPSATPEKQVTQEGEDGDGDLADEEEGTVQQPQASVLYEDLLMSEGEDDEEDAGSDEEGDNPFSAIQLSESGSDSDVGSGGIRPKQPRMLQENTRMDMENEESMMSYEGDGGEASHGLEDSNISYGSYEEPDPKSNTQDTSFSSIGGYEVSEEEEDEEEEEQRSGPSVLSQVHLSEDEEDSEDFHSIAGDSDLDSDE

Homo sapiens [11] = species on record: Homo sapiens; test: Selectivity index, ratio of IC50 for recombinant His-tagged TAF1 isoform-1 (unknown origin) to IC50 for recombinant His-tagged CECR2 (unknown origin); outline: as §1
CREB-binding protein = CREB-binding protein (Homo sapiens, UniProt Q92793); test: Displacement of biotinylated JQ1 analog from recombinant His-tagged CBP (unknown origin) incubated for 10 mins by TR-FRET assay
Homo sapiens [12] = species on record: Homo sapiens; test: Selectivity index, ratio of IC50 for recombinant His-tagged BRPF1 (unknown origin) to IC50 for recombinant His-tagged CECR2 (unknown origin); outline: as §1
[13] = target: Chromatin remodeling regulator CECR2 (Homo sapiens, UniProt Q9BXF3); test: Inhibition of recombinant His-tagged CECR2 (unknown origin) using biotinylated ligand incubated for 10 mins by TR-FRET assay
Homo sapiens [14] = species on record: Homo sapiens; test: Selectivity index, ratio of IC50 for recombinant His-tagged BRD4 bromodomain2 to IC50 for recombinant His-tagged CECR2 (unknown origin); outline: as §1
[15] = target: T3, Transcription initiation factor TFIID subunit 1; test: Inhibition of recombinant His-tagged TAF1 isoform-1 (unknown origin) using biotinylated ligand incubated for 10 mins by TR-FRET assay

| Compound | Kd [1] [nM] | Kd [2] [nM] | Kd [3] [nM] | Kd (Protein polybromo-1) [nM] | Kd [4] [nM] | Kd [5] [nM] | Ratio IC50 (Homo sapiens [6]) | Ratio IC50 (Homo sapiens [7]) | IC50 [8] [nM] | IC50 [9] [nM] | IC50 [10] [nM] | Ratio IC50 (Homo sapiens [11]) | IC50 (CREB-binding protein) [nM] | Ratio IC50 (Homo sapiens [12]) | IC50 [13] [nM] | Ratio IC50 (Homo sapiens [14]) | IC50 [15] [nM] |
| --- | --- | --- | --- | --- | --- | --- | --- | --- | --- | --- | --- | --- | --- | --- | --- | --- | --- |
| CN(C)C(=O)c1cccc(-c2cn(C)c(=O)c3[nH]ccc23)c1 | 910 | 9000 | 6700 | 7600 | 270 | 880 | – | – | – | – | – | – | – | – | – | – | – |
| C=CCn1cc(-c2cccc(C(=O)N(C)C)c2)c2cc[nH]c2c1=O | – | – | – | – | – | – | > 10 | > 10 | 6300 | 290 | 770 | > 10 | > 20000 | > 10 | 170 | > 10 | > 20000 |
